From ChEMBL document CHEMBL1759935, “Pharmacokinetic optimisation of novel indole-2-carboxamide cannabinoid CB1 antagonists” (Bioorg Med Chem Lett, 2011)

What was measured:
[1] = Bioavailability in mouse; assay type: ADME, organism-based; details: in vivo
[2] = Bioavailability in dog; assay type: ADME, organism-based, Canis lupus familiaris; details: in vivo
[3] = Intrinsic clearance in rat gut microsomes in presence of UGT; assay type: ADME, Microsome
How it was run: (§1)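 UGT pathway: compound loss in duplicate time-course incubations of liver (prepared in-house) or small intestinal microsomes at 0.5 mg protein/mL, with 2 mM UDPGA, alamethicin and 1 mM MgCl₂ at pH 7.1. Detection by LC–MS/MS; CL_int expressed per mg microsomal protein.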

[4] = Intrinsic clearance in rat liver microsomes in presence of NADPH; assay type: ADME, Microsome
How it was run: (§2)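 P450 pathway: compound depletion in duplicate time-course incubations of microsomes at 0.5 mg protein/mL with 1 mM NADPH, pH 7.4. Liver microsomes prepared in-house; small intestinal microsomes purchased. Loss measured by LC–MS/MS; CL_int expressed per mg microsomal protein.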

[5] = Intrinsic clearance in human gut microsomes in presence of UGT; assay type: ADME, Microsome
How it was run: (§3)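 UGT pathway: human gut or liver microsomes at 0.5 mg protein/mL with 2 mM UDPGA, alamethicin and 1 mM MgCl2, pH 7.1. Compound depletion measured by LC–MS/MS in duplicate time-course incubations; intrinsic clearance expressed per mg protein.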

[6] = Intrinsic clearance in rat gut microsomes in presence of NADPH; assay type: ADME, Microsome; how it was run: as §2
[7] = Intrinsic clearance in human liver microsomes in presence of UGT; assay type: ADME, Microsome; how it was run: as §3
[8] = Intrinsic clearance in rat liver microsomes in presence of UGT; assay type: ADME, Microsome; how it was run: as §1
Cannabinoid receptor 1 [9] = biological target: T1, Cannabinoid receptor 1 (Homo sapiens, UniProt P21554); assay: biochemical; assay type: cell-based, CHO
T1 sequence (P21554 whole entry): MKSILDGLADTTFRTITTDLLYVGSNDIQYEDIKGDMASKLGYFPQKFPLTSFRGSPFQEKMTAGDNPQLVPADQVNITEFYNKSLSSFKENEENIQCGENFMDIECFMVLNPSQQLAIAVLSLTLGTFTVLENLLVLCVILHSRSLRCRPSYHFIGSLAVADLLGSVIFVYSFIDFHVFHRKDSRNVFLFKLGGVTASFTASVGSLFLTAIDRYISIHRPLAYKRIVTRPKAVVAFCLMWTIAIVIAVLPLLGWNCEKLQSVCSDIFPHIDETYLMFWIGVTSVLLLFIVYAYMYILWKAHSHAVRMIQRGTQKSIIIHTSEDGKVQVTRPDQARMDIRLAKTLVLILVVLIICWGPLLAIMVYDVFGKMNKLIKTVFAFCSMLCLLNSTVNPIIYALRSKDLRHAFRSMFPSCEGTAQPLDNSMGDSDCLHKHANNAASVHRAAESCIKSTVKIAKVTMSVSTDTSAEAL

[10] = Intrinsic clearance in mouse gut microsomes in presence of NADPH; assay type: ADME, Microsome; how it was run: as §2
[11] = Intrinsic clearance in mouse gut microsomes in presence of UGT; assay type: ADME, Microsome; how it was run: as §1
[12] = Bioavailability in rat; assay type: ADME, organism-based; details: in vivo
[13] = Intrinsic clearance in dog liver microsomes in presence of UGT; assay type: ADME, Canis lupus familiaris, Microsome; how it was run: as §1
[14] = Intrinsic clearance in human gut microsomes in presence of NADPH; assay type: ADME, Microsome
How it was run: (§4)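 Pooled human microsomes (gut or liver) at 0.5 mg protein/mL with 1 mM NADPH, pH 7.4 (P450 pathway). Compound loss followed by LC–MS/MS in duplicate time-course incubations; intrinsic clearance given per mg protein.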

[15] = Intrinsic clearance in dog gut microsomes in presence of NADPH; assay type: ADME, Canis lupus familiaris, Microsome; how it was run: as §2
Mus musculus [16] = assay: Inhibition of WIN55212-2-induced hypothermia in po dosed mouse assessed as change in rectal temperature administered 15 mins before WIN55212-2 challenge measured after 75 mins; assay type: functional; details: read-out: ID50 (the source's name)
How it was run: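 Antagonist or vehicle (5% mulgofen in saline, 10 mL/kg) given orally 75 min before rectal temperature reading. WIN 55,212-2 mesylate (10 mL/kg) given sc 60 min before the reading, at its time of maximal hypothermia. Metal probe with vaseline inserted about 1.5 cm; highest temperature stable for 10 s recorded. ID50 reported with confidence interval.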

Mus musculus [17] = organism: Mus musculus; assay: Clearance in mouse; assay type: ADME, organism-based; details: in vivo
Canis familiaris = organism: Canis familiaris; assay: Clearance in dog; assay type: ADME, organism-based, Canis lupus familiaris; details: in vivo
[18] = Intrinsic clearance in mouse liver microsomes in presence of NADPH; assay type: ADME, Microsome; how it was run: as §2
Cannabinoid receptor 2 = Cannabinoid receptor 2 (Homo sapiens, UniProt P34972); assay: Displacement of [3H]CP55940 from human recombinant CB2 receptor expressed in Sf9 cells
Chain of Cannabinoid receptor 2 (P34972 whole entry): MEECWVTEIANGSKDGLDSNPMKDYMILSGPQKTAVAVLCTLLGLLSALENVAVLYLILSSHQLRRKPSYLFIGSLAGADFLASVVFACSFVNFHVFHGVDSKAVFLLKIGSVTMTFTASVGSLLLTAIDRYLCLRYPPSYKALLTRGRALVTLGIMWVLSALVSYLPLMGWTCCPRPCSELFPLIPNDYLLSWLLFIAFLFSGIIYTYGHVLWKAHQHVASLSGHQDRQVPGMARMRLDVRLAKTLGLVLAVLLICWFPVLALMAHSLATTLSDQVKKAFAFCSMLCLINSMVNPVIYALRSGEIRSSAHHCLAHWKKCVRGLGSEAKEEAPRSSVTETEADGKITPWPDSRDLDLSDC
How it was run: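 Competition binding against [3H]CP55,940 on membranes from Sf9 cells expressing recombinant human CB2 receptor; run at least in duplicate.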

[19] = Intrinsic clearance in dog gut microsomes in presence of UGT; assay type: ADME, Canis lupus familiaris, Microsome; how it was run: as §1
Rattus norvegicus = organism: Rattus norvegicus; assay: Clearance in rat; assay type: ADME, organism-based; details: in vivo
[20] = Intrinsic clearance in human liver microsomes in presence of NADPH; assay type: ADME, Microsome; how it was run: as §4
[21] = Intrinsic clearance in dog liver microsomes in presence of NADPH; assay type: ADME, Canis lupus familiaris, Microsome; how it was run: as §2
[22] = Intrinsic clearance in mouse liver microsomes in presence of UGT; assay type: ADME, Microsome; how it was run: as §1
Cannabinoid receptor 1 [23] = biological target: T1, Cannabinoid receptor 1; assay: Antagonist activity against human CB1 receptor; assay type: functional
Homo sapiens = organism: Homo sapiens; assay: Clearance in human; assay type: ADME, organism-based; details: in vivo
clinical = details: human, in vivo

With `COc1ccc(OC(F)(F)F)cc1Cn1c(C(=O)NCC(C)(C)CO)cc2cc(C#N)ccc21` the bioavailability [1] was 30%, the bioavailability [2] was 67% and the microsomal CLint [3] was under 6 µL/min/mg. It also gave a microsomal CLint [4] of 69 µL/min/mg, a microsomal CLint [5] of 68 µL/min/mg and a microsomal CLint [6] of under 6 µL/min/mg. It also gave a microsomal CLint [7] of 31 µL/min/mg, a microsomal CLint [8] of 191 µL/min/mg and a Ki (Cannabinoid receptor 1 [9]) of 0.398 nM. It also gave a microsomal CLint [10] of under 6 µL/min/mg, a microsomal CLint [11] of under 6 µL/min/mg and a bioavailability [12] of 8%. It also gave a microsomal CLint [13] of 7 µL/min/mg, a microsomal CLint [14] of under 6 µL/min/mg and a microsomal CLint [15] of under 6 µL/min/mg. For the same molecule, the ED50 (Mus musculus [16]) was 0.88 µmol/kg, the clearance (Mus musculus [17]) was 17 mL/min/kg and the clearance (Canis familiaris) was 7 mL/min/kg. It also gave a microsomal CLint [18] of 45 µL/min/mg, a Ki (Cannabinoid receptor 2) of over 10000 nM and a microsomal CLint [19] of under 6 µL/min/mg. The clearance (Rattus norvegicus) was 104 mL/min/kg, the microsomal CLint [20] was 69 µL/min/mg and the microsomal CLint [21] was under 6 µL/min/mg. For the same molecule, the microsomal CLint [22] was under 6 µL/min/mg and the IC50 (Cannabinoid receptor 1 [23]) was 1.17 nM.
Work on `O=C(c1ccc(OCCN2CCCCC2)cc1)c1c(-c2ccc(O)cc2)sc2cc(O)ccc12` [RALOXIFENE] yielded a bioavailability [1] of 10%, a bioavailability [2] of 5% and a microsomal CLint [3] of 5 µL/min/mg. For the same molecule, the microsomal CLint [4] was 79 µL/min/mg, the microsomal CLint [5] was 346 µL/min/mg and the clearance (Homo sapiens) was 21 mL/min/kg. The microsomal CLint [6] was under 6 µL/min/mg, the microsomal CLint [7] was 24 µL/min/mg and the microsomal CLint [8] was 11 µL/min/mg. It also gave a microsomal CLint [10] of under 6 µL/min/mg, a microsomal CLint [11] of 34 µL/min/mg and a bioavailability [12] of 4%. It also gave a bioavailability (clinical) of 2%, a microsomal CLint [13] of 26 µL/min/mg and a microsomal CLint [14] of under 6 µL/min/mg. The microsomal CLint [15] was under 6 µL/min/mg, the clearance (Mus musculus [17]) was 108 mL/min/kg and the clearance (Canis familiaris) was 40 mL/min/kg. It also gave a microsomal CLint [18] of 66 µL/min/mg, a microsomal CLint [19] of 22 µL/min/mg and a clearance (Rattus norvegicus) of 58 mL/min/kg. It also gave a microsomal CLint [20] of 79 µL/min/mg, a microsomal CLint [21] of 178 µL/min/mg and a microsomal CLint [22] of under 6 µL/min/mg.
`Cc1ccc(C(F)(F)F)cc1Cn1c(C(=O)NCCC(C)(C)O)cc2cc(C#N)ccc21` gave a bioavailability [1] of 31%, a bioavailability [2] of 42% and a microsomal CLint [3] of under 6 µL/min/mg. For the same molecule, the microsomal CLint [4] was over 280 µL/min/mg, the microsomal CLint [5] was under 6 µL/min/mg and the microsomal CLint [6] was under 6 µL/min/mg. It also gave a microsomal CLint [7] of under 6 µL/min/mg, a microsomal CLint [8] of over 280 µL/min/mg and a Ki (Cannabinoid receptor 1 [9]) of 4.37 nM. It also gave a microsomal CLint [10] of under 6 µL/min/mg, a microsomal CLint [11] of under 6 µL/min/mg and a bioavailability [12] of 2%. For the same molecule, the microsomal CLint [13] was under 6 µL/min/mg, the microsomal CLint [14] was under 6 µL/min/mg and the microsomal CLint [15] was under 6 µL/min/mg. It also gave an ED50 (Mus musculus [16]) of 1.16 µmol/kg, a clearance (Mus musculus [17]) of 10 mL/min/kg and a clearance (Canis familiaris) of 15 mL/min/kg. It also gave a microsomal CLint [18] of 33 µL/min/mg, a Ki (Cannabinoid receptor 2) of over 10000 nM and a microsomal CLint [19] of under 6 µL/min/mg. For the same molecule, the clearance (Rattus norvegicus) was 200 mL/min/kg, the microsomal CLint [20] was 12 µL/min/mg and the microsomal CLint [21] was 17 µL/min/mg. It also gave a microsomal CLint [22] of under 6 µL/min/mg and an IC50 (Cannabinoid receptor 1 [23]) of 5.13 nM.
